Measurements collected from several papers.
Each line is one published result; the experiments were not run side by side.
Observed: cell growth or viability

| SMILES | cell line | assay | setting | endpoint | value |
| --- | --- | --- | --- | --- | --- |
| O=C(Nc1ccc(Cl)cc1)Nc1cccc(-c2cn(Cc3ccc(Br)cc3)nn2)c1 | NCI-H1299 | CCK-8 | 50 µM, 72 h | viability | 76.7% |
| N.N.O=C([O-])C1(C(=O)[O-])CCC1.[Pt+2] | Vero | MTT | 48 h | IC50 | 506000 nM |
| Cc1sc2c(c1C)C(c1ccc(Cl)cc1)=N[C@@H](CC(N)=O)c1nnc(C)n1-2 | MP41 | ATP luminescence | 72 h | IC50 | 153 nM |
| Cn1cc2cc(C(F)(F)c3nnc4ccc(-c5cnn(C6CC6)c5)nn34)c(F)cc2n1 | MKN-45 | CCK-8 | 72 h | IC50 | 12 nM |
| COc1c(C)c2c(c(O)c1C/C=C(\C)CCC(=O)O)C(=O)OC2 | MDA-MB-436 |  |  | IC50 | 1120 nM |
| O=C(NCc1ccccc1)c1cn(Cc2ccc(C(F)(F)F)cc2)c2ccc(Oc3ccccc3)cc2c1=O | HCC70 |  | 72 h | CC50 | 20500 nM |
| N.N.[Cl][Pt][Cl] | Vero | MTT | 48 h | IC50 | 63100 nM |
| COc1cc(C(=O)c2nc(-c3cccc4[nH]ccc34)c(Br)[nH]2)cc(OC)c1OC | M14 | MTS | 72 h | IC50 | > 1000 nM |
| CC(=O)N[C@H]1[C@@H](O[C@@H]2O[C@H](C[C@@H](O)[C@H]3O[C@@H](n4ccc(=O)[nH]c4=O)[C@H](O)[C@@H]3O)[C@H](O)[C@H](O)[C@H]2NC(=O)/C=C/CCCCCCCCCC(C)C)O[C@H](CO)[C@@H](O)[C@@H]1O | SK-BR-3 | WST-1 |  | IC50 | 110 nM |
| COc1cc(C(=O)c2nc(-c3c[nH]c4cccc(C)c34)c[nH]2)cc(OC)c1OC | M14 | MTS | 72 h | IC50 | 167 nM |
| CC[C@@]1(O)C(=O)OCc2c1cc1n(c2=O)Cc2cc3ccccc3nc2-1 | MP41 | ATP luminescence | 72 h | IC50 | 117 nM |
